# Experimental data from ChEMBL document CHEMBL1124107, “Antihypertensive thiadiazoles. 1. Synthesis of some 2-aryl-5-hydrazino-1,3,4-thiadiazoles with vasodilator activity” (1988).
# The source made the active and inactive calls. No cut-off for these calls is given here.
# Assays:
# [1] = test system: Rattus norvegicus; assay: Maximum percentage reduction in mean blood pressure in metacorticoid (DOCA) hypertensive rats at a standard oral dose of 100 mg/kg; format: functional
# How it was run: (§1)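 DOCA hypertensive rats, n = 3-5. Food removed 18 h before oral dosing; ip injections given to unstarved animals. Blood pressure recorded by pressure transducer under minimal restraint, twice before dosing with drug or isotonic saline vehicle, then at 1, 2, 3, 5 and 22 h. MABP taken as diastolic plus one-third pulse pressure.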
# [2] = test system: Rattus norvegicus; assay: Increase in diastolic blood pressure for 0.3 ug/kg intravenous dosing of angiotensin in pithed rats; format: functional, Artery
# How it was run: (§2)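 Male rats (200-300 g) pretreated ip with drug or isotonic saline, groups of five, 1 or 2 h before pithing. Halothane anesthesia, tracheal cannulation, CNS destroyed via left orbit and spinal cord, artificial respiration with room air at 50 strokes/min. Pressor responses to iv noradrenaline (0.1-1.0 ug/kg), iv angiotensin (0.03-0.3 ug/kg), or whole sympathetic outflow stimulation.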
# [3] = test system: Rattus norvegicus; assay: Increase in diastolic blood pressure for 0.1 ug/kg intravenous dosing of noradrenaline in pithed rats; format: functional, Artery; how it was run: as §2
# [4] = test system: Rattus norvegicus; assay: Maximum percentage reduction in mean blood pressure and heart rate in metacorticoid (DOCA) hypertensive rats at a standard oral dose of 100 mg/kg
# [5] = test system: Rattus norvegicus; assay: Increase in diastolic blood pressure for 0.03 ug/kg intravenous dosing of angiotensin in pithed rats; format: functional, Artery; how it was run: as §2
# [6] = test system: Rattus norvegicus; assay: Increase in diastolic blood pressure for 1.0 ug/kg intravenous dosing of noradrenaline in pithed rats; format: functional, Artery; how it was run: as §2
# [7] = test system: Rattus norvegicus; assay: Increase in diastolic blood pressure for 0.1 ug/kg intravenous dosing of angiotensin in pithed rats; format: functional, Artery; how it was run: as §2
# [8] = species: Rattus norvegicus; assay: Increase in diastolic blood pressure for 3 Htz electrical stimulation in the pithed rats; format: functional, Artery; how it was run: as §2
# [9] = species: Rattus norvegicus; assay: Increase in diastolic blood pressure for 6 Htz electrical stimulation in the pithed rats; format: functional, Artery; how it was run: as §2
# [10] = species: Rattus norvegicus; assay: Increase in diastolic blood pressure for 1 Htz electrical stimulation in the pithed rats; format: functional, Artery; how it was run: as §2
# [11] = test system: Rattus norvegicus; assay: Increase in diastolic blood pressure for 0.3 ug/kg intravenous dosing of noradrenaline in pithed rats; format: functional, Artery; how it was run: as §2
# [12] = test system: Rattus norvegicus; assay: Maximum percentage reduction in mean blood pressure in metacorticoid (DOCA) hypertensive rats at standard intraperitoneal dose of 100 mg/kg; format: functional; conditions: route oral, in the assay text read “oral” for “intraperitoneal”; how it was run: as §1
# [13] = test system: Rattus norvegicus; assay: Maximum percentage reduction in mean blood pressure and heart rate in metacorticoid (DOCA) hypertensive rats at a standard oral dose of 25 mg/kg; format: functional; how it was run: as §1
# [14] = test system: Rattus norvegicus; assay: Maximum percentage reduction in mean blood pressure and heart rate in metacorticoid (DOCA) hypertensive rats at a standard oral dose of 50 mg/kg; format: functional; how it was run: as §1
# [15] = test system: Rattus norvegicus; assay: Maximum percentage reduction in mean blood pressure in metacorticoid (DOCA) hypertensive rats at a standard oral dose of 25 mg/kg; format: functional; how it was run: as §1
# [16] = test system: Rattus norvegicus; assay: Maximum percentage reduction in mean blood pressure in metacorticoid (DOCA) hypertensive rats at a standard oral dose of 50 mg/kg; format: functional; how it was run: as §1
# [17] = test system: Rattus norvegicus; assay: Increase in diastolic blood pressure at 1.0 ug/kg intravenous dosing of noradrenaline in pithed rats; format: functional, Artery; how it was run: as §2
# [18] = test system: Rattus norvegicus; assay: Increase in diastolic blood pressure at 0.1 ug/kg intravenous dosing of noradrenaline in pithed rats; format: functional, Artery; how it was run: as §2
# [19] = test system: Rattus norvegicus; assay: Increase in diastolic blood pressure at 0.03 ug/kg intravenous dosing of angiotensin in pithed rats; format: functional, Artery; how it was run: as §2
# [20] = species: Rattus norvegicus; assay: Increase in diastolic blood pressure at 3 Htz electrical stimulation in the pithed rats; format: functional, Artery; how it was run: as §2
# [21] = species: Rattus norvegicus; assay: Increase in diastolic blood pressure at 6 Htz electrical stimulation in the pithed rats; format: functional, Artery; how it was run: as §2
# [22] = test system: Rattus norvegicus; assay: Increase in diastolic blood pressure at 0.3 ug/kg intravenous dosing of noradrenaline in pithed rats; format: functional, Artery; how it was run: as §2
# [23] = test system: Rattus norvegicus; assay: Increase in diastolic blood pressure at 0.3 ug/kg intravenous dosing of angiotensin in pithed rats; format: functional, Artery; how it was run: as §2
# [24] = test system: Rattus norvegicus; assay: Increase in diastolic blood pressure at 0.1 ug/kg intravenous dosing of angiotensin in pithed rats; format: functional, Artery; how it was run: as §2
# [25] = species: Rattus norvegicus; assay: Increase in diastolic blood pressure at 1 Htz electrical stimulation in the pithed rats; format: functional, Artery; how it was run: as §2
# [26] = test system: Rattus norvegicus; assay: Maximum percentage reduction in mean blood pressure and heart rate in metacorticoid (DOCA) hypertensive rats at a standard oral dose of 100 mg/kg; IA = Inactive, Maximum percentage fall in MABP <10%; format: functional, organism-based; set-up: dose 100 mg/kg; how it was run: as §1
# [27] = test system: Rattus norvegicus; assay: Maximum percentage reduction in mean blood pressure and heart rate in metacorticoid (DOCA) hypertensive rats at a standard intraperitoneal dose of 100 mg/kg; format: functional; conditions: route oral, in the assay text read “oral” for “intraperitoneal”; how it was run: as §1
compound,measurement,setting,value
CSc1ccccc1-c1nnc(NN)s1.Cl,Reduction,[1],41%
Cl.NNc1nnc(-c2ccccc2-c2ccccc2)s1,Reduction,[1],18%
Cc1ccsc1-c1nnc(NN)s1.Cl,Reduction,[1],48%
Cl.NNc1nnc(-c2ccsc2)s1,Reduction,[1],33%
Cl.NNc1nnc(-c2ccc(Cl)c(Cl)c2)s1,Reduction,[1],17%
Nc1cc(N2CCCCC2)nc(N)[n+]1[O-] [MINOXIDIL],Increase in blood pressure,[2],25 mmHg
same,Increase in blood pressure,[3],10 mmHg
same,Reduction,[4],42%
same,Increase in blood pressure,[5],6 mmHg
same,Increase in blood pressure,[6],45 mmHg
same,Increase in blood pressure,[7],13 mmHg
same,Increase in blood pressure,[8],25 mmHg
same,Increase in blood pressure,[9],31 mmHg
same,Increase in blood pressure,[10],9 mmHg
same,Increase in blood pressure,[11],25 mmHg
Cc1cc(C)cc(-c2nnc(NN)s2)c1.Cl,Reduction,[1],18%
Cc1ccc(-c2nnc(NN)s2)cc1C.Cl,Reduction,[1],22%
COc1cccc(-c2nnc(NN)s2)c1.Cl,Reduction,[1],18%
Cl.NNc1nnc(-c2cccc(Cl)c2)s1,Reduction,[1],20%
COc1cc2nc(N3CCN(C(=O)c4ccco4)CC3)nc(N)c2cc1OC [PRAZOSIN],Increase in blood pressure,[2],67 mmHg
same,Increase in blood pressure,[3],23 mmHg
same,Increase in blood pressure,[5],30 mmHg
same,Increase in blood pressure,[6],49 mmHg
same,Increase in blood pressure,[7],45 mmHg
same,Increase in blood pressure,[8],26 mmHg
same,Increase in blood pressure,[9],31 mmHg
same,Increase in blood pressure,[10],18 mmHg
same,Increase in blood pressure,[11],32 mmHg
Cl.NNc1nnc(-c2ccccc2F)s1,Reduction,[1],31%
Cl.NNc1nnc(-c2ccc(Cl)cc2)s1,Reduction,[12],28%
Cc1ccccc1-c1nnc(NN)s1.Cl,Increase in blood pressure,[2],50 mmHg
same,Increase in blood pressure,[3],10 mmHg
same,Increase in blood pressure,[5],12 mmHg
same,Increase in blood pressure,[6],29 mmHg
same,Increase in blood pressure,[7],28 mmHg
same,Reduction,[13],33%
same,Increase in blood pressure,[8],32 mmHg
same,Increase in blood pressure,[9],41 mmHg
same,Increase in blood pressure,[10],16 mmHg
same,Increase in blood pressure,[11],16 mmHg
same,Reduction,[14],48%
CC(C)(C)c1ccccc1-c1nnc(NN)s1,Reduction,[1],58%
CCc1ccccc1-c1nnc(NN)s1.Cl,Reduction,[15],42%
same,Reduction,[16],54%
same,Increase in blood pressure,[17],22 mmHg
same,Increase in blood pressure,[18],8 mmHg
same,Increase in blood pressure,[19],2 mmHg
same,Increase in blood pressure,[20],25 mmHg
same,Increase in blood pressure,[21],32 mmHg
same,Increase in blood pressure,[22],14 mmHg
same,Increase in blood pressure,[23],25 mmHg
same,Increase in blood pressure,[24],6 mmHg
same,Increase in blood pressure,[25],14 mmHg
NNc1nnc(-c2c(Cl)cccc2Cl)s1,Reduction,[1],50%
Cl.NNc1nnc(-c2cccc3ccccc23)s1,Reduction,[1],26%
C[S+]([O-])c1ccccc1-c1nnc(NN)s1.Cl (stereo not given),Reduction,[15],31%
same,Reduction,[16],45%
same,Increase in blood pressure,[17],21 mmHg
same,Increase in blood pressure,[18],6 mmHg
same,Increase in blood pressure,[19],4 mmHg
same,Increase in blood pressure,[20],34 mmHg
same,Increase in blood pressure,[21],47 mmHg
same,Increase in blood pressure,[22],10 mmHg
same,Increase in blood pressure,[23],29 mmHg
same,Increase in blood pressure,[24],11 mmHg
same,Increase in blood pressure,[25],19 mmHg
CCCOc1ccccc1-c1nnc(NN)s1.Cl,Reduction,[1],46%
NNc1nnc(-c2ccco2)s1,Reduction,[1],39%
CCC[S+]([O-])c1ccccc1-c1nnc(NN)s1.Cl (stereo not given),Reduction,[1],48%
Cc1cccc(C)c1-c1nnc(NN)s1.Cl,Reduction,[1],54%
Cl.NNc1nnc(-c2ccccc2Cl)s1,Reduction,[1],21%
Cc1cc(F)ccc1-c1nnc(NN)s1.Cl,Reduction,[1],58%
Cl.NNc1nnc(-c2cccs2)s1,Reduction,[1],35%
NNc1nncc2ccccc12 [HYDRALAZINE],Increase in blood pressure,[2],38 mmHg
same,Increase in blood pressure,[3],8 mmHg
same,Increase in blood pressure,[5],8 mmHg
same,Increase in blood pressure,[6],28 mmHg
same,Increase in blood pressure,[7],21 mmHg
same,Increase in blood pressure,[8],42 mmHg
same,Increase in blood pressure,[9],54 mmHg
same,Increase in blood pressure,[10],28 mmHg
same,Increase in blood pressure,[11],15 mmHg
Cl.NNc1nnc(-c2ccccc2Br)s1,Reduction,[1],48%
Cl.NNc1nnc(-c2ccccn2)s1,Reduction,[1],21%
COc1ccccc1-c1nnc(NN)s1.Cl,Reduction,[16],39%
same,Reduction,[1],46%
CCCCCCOc1ccccc1-c1nnc(NN)s1,Reduction,[26],inactive
COc1ccc(Cl)c(OC)c1-c1nnc(NN)s1.Cl,Reduction,[1],53%
Cl.NNc1nnc(-c2ccccc2[N+](=O)[O-])s1,Reduction,[1],26%
COc1ccc(-c2nnc(NN)s2)cc1OC.Cl,Reduction,[27],24%
Cc1ccc(-c2nnc(NN)s2)cc1.Cl,Reduction,[1],28%
Cc1cccc(-c2nnc(NN)s2)c1C.Cl,Reduction,[1],50%
Cl.NNc1nnc(-c2ccc(C(F)(F)F)cc2)s1,Reduction,[1],21%
Cc1ccc(-c2nnc(NN)s2)c(C)c1.Cl,Reduction,[1],61%
Cl.NNc1nnc(-c2ccccc2)s1,Reduction,[1],42%
Cc1ccc(F)cc1-c1nnc(NN)s1.Cl,Reduction,[1],63%
Cc1ccc(C)c(-c2nnc(NN)s2)c1.Cl,Reduction,[1],50%
COc1cccc(OC)c1-c1nnc(NN)s1.Cl,Reduction,[1],33%
Cl.NNc1nnc(-c2ccccc2I)s1,Reduction,[16],24%
same,Reduction,[1],58%
Cc1cccc(-c2nnc(NN)s2)c1.Cl,Reduction,[1],29%
Cl.NNc1nnc(-c2cccc(C(F)(F)F)c2)s1,Reduction,[1],21%
Cl.NNc1nnc(-c2cccc(O)c2)s1,Reduction,[1],16%
Cl.NNc1nnc(-c2ccccc2C(F)(F)F)s1,Reduction,[16],33%
same,Reduction,[1],49%
